Calls of active or inactive are those of the source. The calls are words filed in the database; no cut-off is given here.
What was measured:
[1] = target: T1, Toll-like receptor 8 (Homo sapiens) (UniProt Q9NR97); experiment: Agonist activity at TLR8 in human PBMC assessed as induction of myeloid dendritic cell maturation by measuring CD86 level at 0.1 uM after 6 hrs by flow cytometry; type: cell-based
T1 sequence (whole entry): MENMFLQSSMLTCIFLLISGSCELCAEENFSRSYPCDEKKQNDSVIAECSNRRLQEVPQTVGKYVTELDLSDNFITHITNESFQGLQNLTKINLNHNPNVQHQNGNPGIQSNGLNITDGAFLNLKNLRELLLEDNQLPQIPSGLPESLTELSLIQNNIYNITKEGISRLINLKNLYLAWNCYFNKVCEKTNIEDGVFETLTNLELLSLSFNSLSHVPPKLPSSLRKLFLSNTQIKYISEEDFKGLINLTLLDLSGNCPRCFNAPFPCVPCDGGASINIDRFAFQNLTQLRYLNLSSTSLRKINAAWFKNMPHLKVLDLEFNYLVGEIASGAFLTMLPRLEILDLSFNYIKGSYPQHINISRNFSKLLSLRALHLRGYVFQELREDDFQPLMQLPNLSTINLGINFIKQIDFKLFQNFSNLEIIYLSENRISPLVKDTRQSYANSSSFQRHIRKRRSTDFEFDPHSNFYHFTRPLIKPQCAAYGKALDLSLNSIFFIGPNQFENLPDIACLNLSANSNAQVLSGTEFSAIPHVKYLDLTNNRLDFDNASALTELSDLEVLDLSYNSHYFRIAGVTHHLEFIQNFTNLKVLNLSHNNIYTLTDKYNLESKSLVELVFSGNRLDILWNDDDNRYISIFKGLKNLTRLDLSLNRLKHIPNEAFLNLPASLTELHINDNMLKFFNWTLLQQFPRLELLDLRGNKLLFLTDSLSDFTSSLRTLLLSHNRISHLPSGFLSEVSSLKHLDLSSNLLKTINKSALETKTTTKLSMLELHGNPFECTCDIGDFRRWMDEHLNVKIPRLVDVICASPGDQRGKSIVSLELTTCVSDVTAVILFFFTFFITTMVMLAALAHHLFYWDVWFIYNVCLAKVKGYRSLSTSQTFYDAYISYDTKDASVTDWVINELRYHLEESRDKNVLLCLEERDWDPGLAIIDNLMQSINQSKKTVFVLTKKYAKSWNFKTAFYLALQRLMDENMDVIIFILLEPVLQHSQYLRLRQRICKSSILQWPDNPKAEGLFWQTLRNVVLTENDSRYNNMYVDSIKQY
Method in brief: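 hPBMCs stimulated 6 h at a single 0.1 μM dose; HLA-DR, MHC-I, CD80 and CD86 on mDCs and pDCs measured by flow cytometry, expressed as fold change versus unstimulated cells. Mean ± SD of three independent experiments in three different donors.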

Toll-like receptor 7 = target: T2, Toll-like receptor 7 (Homo sapiens, UniProt Q9NYK1); experiment: Agonist activity at human TLR7 expressed in HEK293 cells assessed as induction of NFKappaB activity after 24 hrs by SEAP reporter gene assay; type: cell-based
T2 sequence (Q9NYK1 whole entry): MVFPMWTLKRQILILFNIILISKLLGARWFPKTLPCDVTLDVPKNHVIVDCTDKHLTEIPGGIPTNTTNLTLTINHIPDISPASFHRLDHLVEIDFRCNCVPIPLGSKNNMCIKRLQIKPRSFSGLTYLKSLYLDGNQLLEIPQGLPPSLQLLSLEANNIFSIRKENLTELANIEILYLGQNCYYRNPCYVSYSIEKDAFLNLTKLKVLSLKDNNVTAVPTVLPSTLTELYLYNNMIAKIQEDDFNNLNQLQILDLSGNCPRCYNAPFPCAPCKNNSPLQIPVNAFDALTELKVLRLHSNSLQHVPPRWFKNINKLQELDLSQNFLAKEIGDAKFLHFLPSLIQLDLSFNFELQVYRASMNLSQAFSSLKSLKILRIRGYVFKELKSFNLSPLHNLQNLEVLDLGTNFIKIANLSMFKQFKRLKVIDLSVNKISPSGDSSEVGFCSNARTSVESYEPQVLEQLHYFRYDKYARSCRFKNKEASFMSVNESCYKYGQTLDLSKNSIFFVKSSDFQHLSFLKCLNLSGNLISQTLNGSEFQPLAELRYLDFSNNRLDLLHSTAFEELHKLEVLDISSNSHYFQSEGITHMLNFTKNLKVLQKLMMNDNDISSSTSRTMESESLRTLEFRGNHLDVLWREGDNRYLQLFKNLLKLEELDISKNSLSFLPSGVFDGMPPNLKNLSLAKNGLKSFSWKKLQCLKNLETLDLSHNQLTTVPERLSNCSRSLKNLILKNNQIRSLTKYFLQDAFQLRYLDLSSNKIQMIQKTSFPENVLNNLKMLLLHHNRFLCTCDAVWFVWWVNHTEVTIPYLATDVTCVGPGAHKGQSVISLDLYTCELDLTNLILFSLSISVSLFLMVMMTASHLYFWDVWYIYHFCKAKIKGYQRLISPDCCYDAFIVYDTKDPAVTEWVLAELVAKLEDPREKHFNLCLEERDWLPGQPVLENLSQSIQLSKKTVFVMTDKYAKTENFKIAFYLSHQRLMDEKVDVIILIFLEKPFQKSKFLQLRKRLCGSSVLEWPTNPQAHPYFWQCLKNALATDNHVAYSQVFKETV
Method in brief: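 HEK293 cells stably transfected with hTLR7 or hTLR8 plus an NFκB-driven SEAP reporter, treated 24 h with compound over a μM range; SEAP secretion read out. EC50 as mean ± SD of three (TLR7) or four (TLR8) independent experiments.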

Activity [1]: inactive
EC50 (Toll-like receptor 7): > 500 µM
SMILES: Nc1nc(OCCCCO)nc2c1[nH]c(=O)n2CC1CCNCC1

From ChEMBL document CHEMBL4627265, “Optimization of 8-oxoadenines with toll-like-receptor 7 and 8 activity” (Bioorg Med Chem Lett, 2020)
